Hits are enriched below; roughly 3.8% of the tested compounds scored in any of these assays.
Kir21 inh = inhibitors of mouse Kir2.1 inward-rectifier potassium channel; Inward rectifier potassium channel 2 (Mus musculus), P35561; HEK293-Kir2.1, FluxOR thallium flux fluorescence; hits give low values; B-score at 10 µM; hit rate 0.85% among 310,000; AID 1672, 2009;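 active = fluorescence ratio B-score at or below minus 3 SD of library scores, with starting-brightness B-score within 2 SD, cut at about -4.2 in these data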;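 note: channel flux triggered by added potassium and thallium sulfate stimulus; B-score of peak minus minimum fluorescence over baseline after thallium stimulus; more negative B-score means stronger Kir2.1 block with less thallium influx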
KCNK3 block = human KCNK3 channel inhibitors, primary screen, CHO cells, FluxOR thallium flux, B-score; AID 602410, 2012; FluxOR fluorescence; hits give low values; Potassium channel subfamily K member 3 (Homo sapiens), O14649; hit rate 0.84% among 340,000; B-score at 10 µM;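 active = B-score under library mean minus 4 SD, starting fluorescence ratio at most library mean plus 5 SD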;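 note: more negative B-score means stronger inhibition of thallium flux through KCNK3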
Target sequence (O14649 whole entry, looked up): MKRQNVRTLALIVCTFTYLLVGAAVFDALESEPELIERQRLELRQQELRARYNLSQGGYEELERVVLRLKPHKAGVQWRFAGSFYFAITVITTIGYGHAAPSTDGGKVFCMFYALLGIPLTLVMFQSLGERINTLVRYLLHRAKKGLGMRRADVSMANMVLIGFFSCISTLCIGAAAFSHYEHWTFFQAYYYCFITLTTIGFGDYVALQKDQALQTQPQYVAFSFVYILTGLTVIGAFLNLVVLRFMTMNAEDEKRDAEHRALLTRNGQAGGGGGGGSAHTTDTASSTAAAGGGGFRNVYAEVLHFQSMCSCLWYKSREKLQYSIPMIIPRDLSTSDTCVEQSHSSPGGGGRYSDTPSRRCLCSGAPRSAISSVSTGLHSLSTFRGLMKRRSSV
KCNK9 block = KCNK9 potassium channel inhibitors, primary screen, HEK293 cells, thallium flux | Potassium channel subfamily K member 9 (Homo sapiens), Q9NPC2 | FluxOR thallium flux fluorescence; hits give low values | B-score at 10 µM | hit rate 1.2% among 310,000 | AID 488922, 2010;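 active = ratio B-score over 3 SD below the library mean, with starting fluorescence within 5 SD of its mean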;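 note: negative B-score means less thallium flux so channel inhibition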
KCNQ1 block = inhibitors of human KCNQ1 channel, primary screen, cell-based, thallium flux, high-throughput. CHO-K1 KCNQ1, FluxOR thallium flux fluorescence; hits give high values. B-score at 10 µM. hit rate 1.3% among 310,000;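 active = compounds whose thallium flux B-score, printed positive for inhibition, exceeds three library SD while starting fluorescence stays within three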;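 note: channel opened by potassium depolarization with thallium stimulus after 20 min compound exposure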
hERG rescue = hERG rescue from dofetilide block, primary screen, cell-based, CHO-hERG, FluxOR thallium flux, dofetilide IC70. Voltage-gated inwardly rectifying potassium channel KCNH2 (Homo sapiens), Q12809. dofetilide IC70 present. activation (rescue from dofetilide block), less the hit threshold, % at 10 µM. hit rate 0.51% among 310,000. AID 1511, 2009;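 active = activation above the mean of controls blocked by dofetilide plus 5 SD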;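 note: thallium influx through hERG after potassium depolarization seen as dye fluorescence rise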
KCNQ1 pot = potentiators or activators of KCNQ1 channel, primary screen, cell-based, thallium flux, high-throughput; CHO-K1 KCNQ1, thallium flux FluxOR fluorescence; hits give high values; B-score at 10 µM; hit rate 0.35% among 310,000; Potassium voltage-gated channel subfamily KQT member 1 (Homo sapiens), P51787;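 active = fluorescence ratio B-score, a plate-corrected score, at least three library SD, with initial intensity B-score within 5 SD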
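System: Stable KCNQ1 CHO-K1 line | Incubation: 90 min dye loading and 20 min compound exposure, both at room temperature | Measure: Ratio B score | Medium: Assay buffer for compound exposure, DMSO matched across wells | Compound dosing: Single-concentration screen | Probe or stimulus: K+/Tl+ depolarizing stimulus | Measured by: Kinetic FluxOR fluorescence, 10 s baseline plus 110 s post-stimulus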
KCNK3 confirm = retest of human KCNK3 channel inhibitors, confirmation, CHO cells, FluxOR thallium flux, triplicate; shares compounds with KCNK3 block; FluxOR fluorescence; 0% buffer, 100% carvedilol maximal block; ratio percent of control, % at 10 µM; hit rate 99% among 2,400; AID 651638, 2012;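 active = ratio percent of control, averaged over triplicates, above buffer control mean plus 5 SD, cut at about 64% in these data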;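 note: ratio is the fluorescence rise from min to max over baseline after thallium stimulus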
KCNK3 uninduced = thallium flux inhibition in non-induced cells, primary screen, counter-screen for KCNK3 inhibitor project, cell-based, non-induced KCNK3 line, FluxOR thallium, triplicate. shares compounds with KCNK3 block. non-induced KCNK3 parental cells; hits give low values. thallium flux ratio (lower = more inhibition) at 10 µM. hit rate 40% among 2,400;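 active = thallium flux ratio, averaged over three wells, more than 5 SD below the buffer control mean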;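 note: host cells are CHO cells without KCNK3 induction; ratio is peak minus trough fluorescence over baseline then normalized to buffer controls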
An asterisk follows results filed as active; i = inactive; . = not tested or not shown.

SMILES	Kir21 inh	KCNK3 block	KCNK9 block	KCNQ1 block	hERG rescue	KCNQ1 pot	KCNK3 confirm	KCNK3 uninduced
COc1cccc(N(CC(=O)NC2CCCCC2)C(=O)Cn2nnc(-c3ccc(C)o3)n2)c1	-1.4	i	i	i	-8	i	.	.
CN(C(=O)c1ccoc1)c1ccc2ccccc2c1	2.2	-10*	i	i	-8	i	55*	i
Cc1cc(C)cc(OC(C)C(=O)Nc2ccccc2C(=O)NCc2cccnc2)c1 (stereo not drawn)	-0.71	-9.7*	i	i	-8	i	84*	0.16*
CCc1nnc(SCC(=O)Nc2ccccc2)n1CC1CCCO1 (stereo not drawn)	0.07	-8.7*	i	i	-8	i	79*	0.16*
O=C(CCSc1nc(-c2ccco2)cc(C(F)(F)F)n1)N1CCCc2ccccc21	-1.5	-9.9*	i	i	-6	i	100*	i
N#Cc1nc(-c2ccco2)oc1N1CCN(c2ccccc2)CC1	-0.09	-11*	i	i	-5	i	119*	i
Cc1ccc(C(=O)OCC(=O)c2c[nH]c3ccccc23)cc1	2	i	i	i	-5	i	.	.
O=C(Nc1ccc2c(c1)Cc1ccccc1-2)c1cccnc1	-0.46	i	i	i	-25	i	.	.
COc1ccc(C(=O)NC(=S)Nc2ccc(CN3CCCCC3)cc2)cc1Cl	-0.48	i	i	i	-23	i	.	.
CCC1(c2ccc(Cl)cc2)NC(=O)N(CC(=O)NC2CCCCCC2)C1=O (stereo not drawn)	.	i	.	.	.	.	.	.
c1cnc(SCCCOc2ccc3ccccc3c2)nc1	1.2	-10*	i	i	-8	i	114*	0.14*
N#Cc1ccc(N2Cc3ccccc3C2=NC(=O)c2cccnc2Cl)cc1	2.1	i	i	i	-8	i	.	.
COc1ccc(OC)c(NC(=O)CSc2ccc3ccccc3c2)c1	-1.2	-11*	i	i	-6	i	118*	i
CCC(C)c1ccc(NC(=O)C2CC3CCC2C3)cc1 (stereo not drawn)	0.01	-9.4*	-6.6*	i	-9	i	116*	i
C=CCn1c(NC(C)c2cc(Cl)ccc2O)nc2ccccc21 (stereo not drawn)	-1.3	-12*	-6.6*	i	-6	i	122*	0.14*
CCSC1=N/C(=C\c2ccc(C(=O)O)cc2)C(=O)S1	-1.4	i	i	i	-14	i	.	.
CCOC(=O)C1=C(CSc2nc(CC)c(C)cc2C#N)OC(N)=C(C#N)C1c1ccccc1 (stereo not drawn)	0.45	-9.8*	i	i	-7	i	109*	i
Cc1ccccc1S(=O)(=O)Oc1ccc2ccc(O)cc2c1	-0.67	-10*	i	i	-24	i	97*	i
O=C(CC(c1ccccc1)c1ccccc1)Nc1ccc(O)cc1	-0.58	-9.7*	i	i	-9	i	88*	i
Cc1cc(NC(=O)CSCC(=O)Nc2nc3ccccc3s2)no1	.	i	.	.	.	.	.	.
Cc1ccc(C(=O)CN2C(=O)C(=O)N(Cc3ccccc3)C2=O)cc1	-1.6	i	i	i	-3	i	.	.
CCOC(=O)/C(N=Nc1c(C)n(C)n(-c2ccccc2)c1=O)=C(/O)c1ccccc1	0.12	-8.9*	i	i	-4	i	109*	i
CCC(c1nnnn1Cc1ccco1)N(CCc1ccccc1)Cc1cc2cc(C)ccc2[nH]c1=O (stereo not drawn)	-3.1	i	i	i	-7	i	.	.
COc1ccc(COCCN2CCN(S(=O)(=O)c3ccc(C)cc3)CCC2=O)cc1	-0.74	.	i	i	-6	i	.	.
O=C(OCc1nc2ccsc2c(=O)[nH]1)c1cccc(S(=O)(=O)N2CCOCC2)c1	1.4	i	i	i	-5	i	.	.
SMILES	Kir21 inh	KCNK3 block	KCNK9 block	KCNQ1 block	hERG rescue	KCNQ1 pot	KCNK3 confirm	KCNK3 uninduced
COc1ccc(CN2CCCC(N3CCN(c4ccc(OC)cc4)CC3)C2)cc1 (stereo not drawn)	-2	i	i	i	-9	i	.	.
COc1ccccc1OCc1ccc(C(=O)Nc2ccccc2F)cc1	-1.2	i	i	i	-3	i	.	.
O=C(CCS(=O)(=O)c1ccc(Br)cc1)NCCC1=CCCCC1	0.02	i	i	i	-3	i	.	.
C(=C/c1nccc2c1[nH]c1ccccc12)/c1ccc2c(c1)OCO2	-0.55	-11*	i	i	-13	i	99*	i
C=CCOC(=O)Cn1cnc2c(sc3nc(C)cc(C)c32)c1=O	1.6	i	i	i	-10	i	.	.
CC[C@H]1C(=O)[C@@H](Cc2ccccc2)[C@@H]2CCN3C(=O)CCC[C@H]1[C@H]23	.	i	.	.	.	.	.	.
Cc1ccc(-n2c(C)cc(/C=N/Nc3ccc([N+](=O)[O-])cn3)c2C)cc1	-0.22	-13*	i	i	-3	i	0	i
O=C(N/N=C/c1ccncc1)c1ccccc1[N+](=O)[O-]	2.9	i	i	i	-3	i	.	.
COCCN(C(=O)Nc1ccccc1OC)c1nc2ccccc2s1	-0.63	-11*	i	i	-9	i	114*	i
Cc1ccc(NC(=O)CSc2nc(=O)n(CCN(C)C)c3c2CCCC3)cc1Cl	-2.1	-10*	i	i	-11	i	68*	i
CC(=O)COc1ccc2c(C)c(C)c(=O)oc2c1	-0.4	i	i	i	-2	i	.	.
c1ccc(-c2nnsc2-c2ccccc2)cc1	-3.3	i	i	i	-8	i	.	.
COc1ccc(-n2c(Cc3ccccc3)nnc2SCC(=O)N2CCCc3ccccc32)cc1	-2.9	-12*	i	i	-3	i	87*	i
CN1CCCN(S(=O)(=O)c2cccc(C#N)c2)CC1	-0.68	i	i	i	-4	i	.	.
COc1cccc(NC(=O)CN(C)C(=O)c2cc(-c3cccc(Br)c3)nc3ccccc23)c1	-1.8	-14*	i	i	-17	i	128*	i
COc1ccc2cc(C(=O)/C=C/c3cc(OC)c(O)c(OC)c3)ccc2c1	-0.32	-9.8*	i	i	-11	i	131*	0.13*
CCOC(=O)c1cc(C)sc1NC(=O)CSC1=NCCS1	-2	-12*	i	i	-9	i	119*	i
O=C(CNc1ccccc1N1CCCC1=O)Nc1cc(C(F)(F)F)ccc1-n1cncn1	.	i	.	.	.	.	.	.
